Measured values published in the RNAGym collection of RNA variant scans (doi:10.1126/science.aae0568).
Variants at the floor of the assay were thinned out.

B1: tRNA (parent)
chain: GUUCCGUUGGCGUAAUGGUAACGCGUCUCCCUCCUAAGGAGAAGACUGCGGGUUCGAGUCCCGUACGGAACG

Variants of: B1
Assay: yeast fitness relative to wild type (ratio to wild type); higher = fitter; tRNA-Arg(CCU), competitive growth, 37 C, YPD
In short: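 Amplicons of the tRNA-Arg(CCU) gene were sequenced, 100-nucleotide paired-end, from the start population and from each end population of a pooled yeast competition. The competition, in six parallel replicates, lasted 24 hours in YPD at 37°C. Fitness relative to wild type was calculated from changes in genotype frequencies. Genotypes had to have ≥ 100 starting reads, and estimates < 0.5 were set to 0.5.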

For GUUCCGUUGGCGUAAUGGUAACGUGUCUUCCUCCUAAGGAGAAGACUGGGGGUUCGAGUCCCGUACGGAACG [C24U C29U C49G], which yeast fitness is on record?
The yeast fitness was ≤ 0.5.

With GUUCCGUUGGCGUAAUGGUAACGUGUCUCACUCCUAGGGAGAAGACUGCGGGUUCGAGUCCCGUACGGAACG [C24U C30A A37G] as the variant, how does the yeast fitness read?
The yeast fitness was 0.593.

Which yeast fitness does the source give for GUUCCGUUGGCGUAAUGGUAACGUGUCUCACUCCUAAGGAGAAGACUGCGGGUUCGAGUUCCGUACGGAACG [C24U C30A C60U] here?
The yeast fitness was ≤ 0.5.

With GUUCCGUUGGCGUAAUGGUAACGUGUCUCGCUCCUAAGGAGAAGCCUGCGGGUUCGAGUCGCGUACGGAACG [C24U C30G A45C C61G] as the variant, how does the yeast fitness read?
Its yeast fitness is 0.568.

Which yeast fitness does the source give for GUUCCGUUGGCGUAAUGGUAACGUGUCUCGCUCCUAAGGAGAAGAGUGCGGAUUCGAAUCCCGUACGGAACG [C24U C30G C46G G52A G58A] here?
Its yeast fitness is 0.559.

For GUUCCGUUGGCGUAAUGGUAACGUGUCUCGCUCCUAAGGAGAAGACUGCGAGUUCGAGUUCCGUACAGAACG [C24U C30G G51A C60U G67A], which yeast fitness is on record?
Its yeast fitness is ≤ 0.5.

With GUUCCGUUGGCGUAAUGGUAACGUGUCUCUCUCCUAAGGAGAAGACUGCGGGUUCGAGUCCCGUACGGAACG [C24U C30U] as the variant, how does the yeast fitness read?
The yeast fitness was 0.744.

For GUUCCGUUGGCGUAAUGGUAACGUGUCUCUCUCCUAAGGAGAAGACUGCGGGUUCGCGUCCCGUACGGAACG [C24U C30U A57C], which yeast fitness is on record?
Its yeast fitness is ≤ 0.5.

For GUUCCGUUGGCGUAAUGGUAACGUGUCUCCAUCCUAAGGAGAAGACUGCGGGUUCCAGUCCCGUACGGAACG [C24U C31A G56C], which yeast fitness is on record?
Its yeast fitness is 0.544.

For GUUCCGUUGGCGUAAUGGUAACGUGUCUCCGUCCUAAGGAGAAGACUGCGGGUUCGAGUACCGCACGGAACG [C24U C31G C60A U64C], which yeast fitness is on record?
The yeast fitness was ≤ 0.5.

Which yeast fitness does the source give for GUUCCGUUGGCGUAAUGGUAACGUGUCUCCUUCCUAAGGCGAAGACUGCGGGUUCGCGUCACGUACAGAACG [C24U C31U A40C A57C C61A G67A] here?
Its yeast fitness is ≤ 0.5.

With GUUCCGUUGGCGUAAUGGUAACGUGUCUCCCUGCUAAGGAGAAGACUGCGGGUUCGAGCCCCGAACGGAACG [C24U C33G U59C U64A] as the variant, how does the yeast fitness read?
Its yeast fitness is 0.686.

With GUUCCGUUGGCGUAAUGGUAACGUGUCUCCCUUGUAAGGUGAAGACUGCGGGUUCGAGUCCCGUACAGAACG [C24U C33U C34G A40U G67A] as the variant, how does the yeast fitness read?
Its yeast fitness is 0.541.

With GUUCCGUUGGCGUAAUGGUAACGUGUCUCCCUUCUAAGGAGAAGACUGCGGGUUCGAGUCACGUACGGUACG [C24U C33U C61A A69U] as the variant, how does the yeast fitness read?
The yeast fitness was ≤ 0.5.

Which yeast fitness does the source give for GUUCCGUUGGCGUAAUGGUAACGUGUCUCCCUCGGAAAGAGAAGCCUGCGGGUUCGAGUCCCGUACGGAACG [C24U C34G U35G G38A A45C] here?
Its yeast fitness is 0.646.

With GUUCCGUUGGCGUAAUGGUAACGUGUCUCCCUCUUAAGGAGAAGACUGCGGGUUCGAGUCCCGUAUGGAACG [C24U C34U C66U] as the variant, how does the yeast fitness read?
Its yeast fitness is 0.58.

For GUUCCGUUGGCGUAAUGGUAACGUGUCUCCCUCCUAAGGAGAAGAAUGCGGGUUCGGGUCCCGUACGGAACG [C24U C46A A57G], which yeast fitness is on record?
The yeast fitness was 0.749.

Which yeast fitness does the source give for GUUCCGUUGGCGUAAUGGUAACGUGUCUCCCUCCUAAGGAGAAGAAUGCGGGUUCGAGUCCCGUACGGGACG [C24U C46A A69G] here?
Its yeast fitness is 0.996.

For GUUCCGUUGGCGUAAUGGUAACGUGUCUCCCUCCUAAGGAGAAGAAUGCGGGUUCGAGUCCAGUACGGCACG [C24U C46A C62A A69C], which yeast fitness is on record?
Its yeast fitness is 0.573.

With GUUCCGUUGGCGUAAUGGUAACGUGUCUCCCUCCUAAGGAGAAGACUGAGGGUUCGAGUCCCGUACAGAACG [C24U C49A G67A] as the variant, how does the yeast fitness read?
The yeast fitness was 0.547.

For GUUCCGUUGGCGUAAUGGUAACGUGUCUCCCUCCUAAGGAGAAGACUGAGGGUUCGAGUCCCGUACCGAACG [C24U C49A G67C], which yeast fitness is on record?
Its yeast fitness is 0.527.

With GUUCCGUUGGCGUAAUGGUAACGUGUCUCCCUCCUAAGGAGAAGACUGGGGGUUCGAGUCCCGUACGGAACG [C24U C49G] as the variant, how does the yeast fitness read?
The yeast fitness was 0.724.

Which yeast fitness does the source give for GUUCCGUUGGCGUAAUGGUAACGUGUCUCCCUCCUAAGGAGAAGACUGGGGGUUCCAAUCCCGUACAGAACG [C24U C49G G56C G58A G67A] here?
The yeast fitness was ≤ 0.5.

For GUUCCGUUGGCGUAAUGGUAACGUGUCUCCCUCCUAAGGAGAAGACUGGGGGUUCGAGUCCCAUACGGCACG [C24U C49G G63A A69C], which yeast fitness is on record?
The yeast fitness was ≤ 0.5.

With GUUCCGUUGGCGUAAUGGUAACGUGUCUCCCUCCUAAGGAGAAGACUGUGGGUUCGAGGCCCGUACUGAACG [C24U C49U U59G G67U] as the variant, how does the yeast fitness read?
Its yeast fitness is ≤ 0.5.

Which yeast fitness does the source give for GUUCCGUUGGCGUAAUGGUAACGUGUCUCCCUCCUAAGGAGAAGACUGCGGGUUGGAGUCCCGUACGGAACG [C24U C55G] here?
The yeast fitness was 0.638.

For GUUCCGUUGGCGUAAUGGUAACGUGUCUCCCUCCUAAGGAGAAGACUGCGGGUUGGAGUCCCGUACAGAACG [C24U C55G G67A], which yeast fitness is on record?
The yeast fitness was ≤ 0.5.

For GUUCCGUUGGCGUAAUGGUAACGUGUCUCCCUCCUAAGGAGAAGACUGCGGGUUUGAGUCCCGUACGGAACG [C24U C55U], which yeast fitness is on record?
Its yeast fitness is 0.854.

Which yeast fitness does the source give for GUUCCGUUGGCGUAAUGGUAACGUGUCUCCCUCCUAAGGAGAAGACUGCGGGUUCGAGUUCCGUACGGAACG [C24U C60U] here?
Its yeast fitness is 0.797.

With GUUCCGUUGGCGUAAUGGUAACGUAUCUCUCUCCUAAGGAGAAGACUGCGGGUUCGAGUCCCGUACGGAACG [C24U G25A C30U] as the variant, how does the yeast fitness read?
The yeast fitness was 0.684.

With GUUCCGUUGGCGUAAUGGUAACGUAUCUCUCUCCUAAGGAGAAGAAUGCGGGUUCGAGUCCCGUACGGUACG [C24U G25A C30U C46A A69U] as the variant, how does the yeast fitness read?
Its yeast fitness is 0.611.

For GUUCCGUUGGCGUAAUGGUAACGUCUCUCCCUCCUAAGGAGAAGACUGCGGGUUCAAGUCCCGUACGGAACG [C24U G25C G56A], which yeast fitness is on record?
The yeast fitness was 0.882.

For GUUCCGUUGGCGUAAUGGUAACGUGUCUCCCUCCUAAAGAGAAGACUGCGGGUUCGAGUCCCGUACGGAACG [C24U G38A], which yeast fitness is on record?
The yeast fitness was 0.819.

Which yeast fitness does the source give for GUUCCGUUGGCGUAAUGGUAACGUGUCUCCCUCCUAAGAAGAAGACUGCGGGUUCGAGUCCCGUUCGGAACG [C24U G39A A65U] here?
Its yeast fitness is 0.528.

For GUUCCGUUGGCGUAAUGGUAACGUGUCUCCCUCCUAAGCAGAAGACUGCGGGUUCGAGUCCCGUACGGAGCG [C24U G39C A70G], which yeast fitness is on record?
The yeast fitness was ≤ 0.5.

With GUUCCGUUGGCGUAAUGGUAACGUGUCUCCCUCCUAAGGAAAAGACUGCGGGUUCGAGUCCAGUACGGAACG [C24U G41A C62A] as the variant, how does the yeast fitness read?
Its yeast fitness is 0.605.

Which yeast fitness does the source give for GUUCCGUUGGCGUAAUGGUAACGUGUCUCCCUCCUAAGGAAAAGACUGCGGGUUCGAGUCCAGUACGGUACG [C24U G41A C62A A69U] here?
The yeast fitness was ≤ 0.5.
